Experimental data from article PMC8399557 (Journal of medicinal chemistry, 2020).

Tests used:
Type in all cases: physicochemical
Optical properties = conditions: for Abs (nm) / Em (nm) / Extinction Coefficient (cm^−1M^−1) / Stokes Shift (nm): in methanol; for Quantum yield (%, in Methanol): quinine bisulfate as the reference
[1] = Solvolytic stability of difluoro-dioxaborinins by 19F NMR in water/DMSO; conditions: for times more resistant to solvolysis than 1: in 50 M H2O; for Stability (t1/2, h) 10% H2O/90% DMSO / Stability (t1/2, h) 90% H2O/10% DMSO: solvolysis half-life, 19F NMR, 25 °C; for Stability (t1/2, h) 10% H2O/90% DMSO: 10% H2O/90% DMSO (5.55 M H2O); for Stability (t1/2, h) 90% H2O/10% DMSO: 90% H2O/10% DMSO (50 M H2O); for Fold increase in stability (90% to 10% H2O): solvolysis in 5.5 M H2O vs. 50 M H2O; for fold more rapid solvolysis than 5: determined in 5.55 M H2O; for relative solvolytic stability (in words): comparison among Figure 2 / Table 1 compounds, 10% water/90% DMSO
Outline: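 Test compound was held in 10% or 90% aqueous DMSO, with aqueous portions in 1X PBS (pH 7.4, 10 mM), and 19F NMR spectra were integrated over time. The fraction of 19F on the test compound was taken as its integral divided by the sum of all fluoride integrals. Fractions versus time were fitted to P = exp(−k*t), and half-lives were derived from k.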

[2] = Water solubility judged by silica TLC with water as the mobile phase

| Abs (nm) (Optical properties) | Em (nm) (Optical properties) | Extinction Coefficient (cm^−1M^−1) (Optical properties) | Stokes Shift (nm) (Optical properties) | times more resistant to solvolysis than 1 [1] | Stability (t1/2, h) 10% H2O/90% DMSO [1] | Stability (t1/2, h) 90% H2O/10% DMSO [1] | Fold increase in stability (90% to 10% H2O) [1] | Quantum yield (%, in Methanol) (Optical properties) | fold more rapid solvolysis than 5 [1] | solvolysis in the absence of water ([1]; 100% DMSO) | fraction decomposed at 110 min (one F-18 half-life) post i.v. injection ([1]; assuming the in vitro solvolysis rate translates in vivo) | solvolysis half-life compared with F-18 nuclear decay half-life ([1]; Table 1 conditions) | Compound | water solubility (in words) [2] | relative solvolytic stability (in words) [1] |
| --- | --- | --- | --- | --- | --- | --- | --- | --- | --- | --- | --- | --- | --- | --- | --- |
| 303 nm | 307 nm | 12,200 cm^−1M^−1 | 4 nm | 6.2 times | 53.9 ± 1.1 h | 17.1 ± 0.7 h | 3.2 fold | – | – | – | – | – | CC1=[O+][B-](F)(F)OC(C)=C1C [Compound 2, 2,2-Difluoro-4,5,6-trimethyl-2H-1λ^3,3,2λ^4-dioxaborinine] | water solubility that allowed them to be resolved on silica TLC with water as the mobile phase | – |
| 434 nm | 509 nm | 54,000 cm^−1M^−1 | 75 nm | – | 16.0 ± 0.2 h | – | – | 3.1% | 24 fold | – | – | – | COc1cc(/C=C/C2=CC(/C=C/c3ccc(OC(=O)CCN4C(=O)C=CC4=O)c(OC)c3)=[O+][B-](F)(F)O2)ccc1OC(=O)CCN1C(=O)C=CC1=O [Compound 10, ((1E,1′E)-(2,2-difluoro-2H-1λ^3,3,2λ^4-dioxaborinine-4,6-diyl)bis(ethene-2,1-diyl))bis(2-methoxy-4,1-phenylene) bis(3-(2,5-dioxo-2,5-dihydro-1H-pyrrol-1-yl)propanoate)] | – | – |
| 301 nm | 307 nm | 12,600 cm^−1M^−1 | 6 nm | 1.9 times | 24.6 ± 0.5 h | 5.19 ± 0.15 h | 4.7 fold | – | – | – | – | – | CCOC(=O)CCC1=C(C)O[B-](F)(F)[O+]=C1C [Compound 6, Ethyl 3-(2,2-difluoro-4,6-dimethyl-2H-1λ^3,3,2λ^4-dioxaborinin-5-yl)propanoate] | water solubility that allowed them to be resolved on silica TLC with water as the mobile phase | – |
| 430 nm | 512 nm | 50,800 cm^−1M^−1 | 82 nm | – | 11.9 ± 0.4 h | – | – | 3.0% | 33 fold | – | – | – | COc1cc(/C=C/C2=CC(/C=C/c3ccc(OC(=O)c4c(F)cc(F)cc4F)c(OC)c3)=[O+][B-](F)(F)O2)ccc1OC(=O)c1c(F)cc(F)cc1F [Compound 9, ((1E,1′E)-(2,2-difluoro-2H-1λ^3,3,2λ^4-dioxaborinine-4,6-diyl)bis(ethene-2,1-diyl))bis(2-methoxy-4,1-phenylene) bis(2,4,6-trifluorobenzoate)] | – | – |
| 303 nm | 306 nm | 12,000 cm^−1M^−1 | 3 nm | 5.6 times | 53.9 ± 1.5 h | 15.2 ± 0.5 h | 3.5 fold | – | – | – | – | – | CCC1=C(C)O[B-](F)(F)[O+]=C1C [Compound 3, 5-Ethyl-2,2-difluoro-4,6-dimethyl-2H-1λ^3,3,2λ^4-dioxaborinine] | water solubility that allowed them to be resolved on silica TLC with water as the mobile phase | – |
| 279 nm | 305 nm | 9,180 cm^−1M^−1 | 26 nm | – | 7.63 ± 0.18 h | 2.73 ± 0.02 h | 2.8 fold | – | – | not observed | 37% | – | CC1=CC(C)=[O+][B-](F)(F)O1 [Compound 1, 2,2-Difluoro-4,6-dimethyl-2H-1λ^3,3,2λ^4-dioxaborinine] | water solubility that allowed them to be resolved on silica TLC with water as the mobile phase | second most rapid difluoro-dioxaborinin to undergo aqueous solvolysis |
| 303 nm | 307 nm | 12,000 cm^−1M^−1 | 4 nm | 2.5 times | 33.7 ± 1.1 h | 6.75 ± 0.19 h | 5.0 fold | – | – | – | – | – | CC1=C2CCCCC2=[O+][B-](F)(F)O1 [Compound 15, 2,2-Difluoro-4-methyl-5,6,7,8-tetrahydro-2H-1λ^3,2λ^4-benzo[e][1,3,2]dioxaborinine] | water solubility that allowed them to be resolved on silica TLC with water as the mobile phase | – |
| 325 nm | 328 nm | 19,800 cm^−1M^−1 | 3 nm | – | 4.46 ± 0.05 h | – | – | – | – | – | – | > 1.83 h | CC1=CC(c2ccccc2)=[O+][B-](F)(F)O1 [Compound 14, 2,2-Difluoro-4-methyl-6-phenyl-2H-1λ^3,3,2λ^4-dioxaborinine] | – | least stable |
